In ChEMBL document CHEMBL1133763, “Synthesis and immunosuppressive activity of novel prodigiosin derivatives” (J Med Chem, 2000):
Values after ≈ are worked out from the molar mass of the structure shown.

Tests used:
Mus musculus [1] = assay: Dose able to reduce by 50% the thickness increase compared to controls by DTH Assay on mice after daily dose by ip route for 6 days; format: functional; details: 144 h
Summary of the method: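 Female C57Bl/6 mice, 8-9 weeks, primed iv with 1 × 105 SRBC in saline; footpad challenge 5 days later with 1 × 108 SRBC. Compound in Cremophor ELP/ethanol (6.5:3.5) given ip daily for 6 days from priming day at several doses. Footpad swelling by dial micrometer 24 h post-challenge; ED50 = dose halving swelling increase; 10 animals/group, ≥3 experiments.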

Mus musculus [2] = assay: The Toxicity of compound was measured by DTH Assay on mice after giving compound daily by ip route for 6 days at different doses; format: organism-based; details: in vivo, 144 h
Summary of the method: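 Female C57Bl/6 mice, 8-9 weeks old, were primed iv with 1 × 10^5 SRBC and challenged in the footpad with 1 × 10^8 SRBC five days later. Compound in Cremophor ELP/ethanol (6.5:3.5 v:v) was given ip daily for 6 days from priming. Value is the minimal daily dose causing weight loss, hair ruffling or occasionally death, as mean ± SD of ≥3 experiments, 10 mice/group.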

Mus musculus [3] = species: Mus musculus; assay: The concentration inhibiting 50% cell proliferation of murine Splenocytes induced by the mitogen Concanavalin A of mice; format: functional
Summary of the method: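 Spleens from C57Bl/6 mice; splenocytes at 4 × 10^5 cells/well in triplicate with Con A 1.7 µg/mL and varying compound concentrations in complete RPMI 1640. 72 h at 37 °C, 5% CO2; [3H]thymidine 0.2 µCi/well during final 18 h; uptake counted by scintillation. IC50 from % inhibition of cpm versus control; mean ± SD of ≥3 experiments.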

B16 [4] = assay: Cytotoxicity, ability to inhibit viability of murine resting lymphocytes, murine B16 melanoma cells and human K562 erythroleukemia cells by 50% by […]; format: functional, cell-based; details: Mus musculus
Summary of the method: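 Murine resting lymphocytes (4 × 10^5 cells/well), murine B16 melanoma and human K562 cells (1 × 10^5 cells/well each) seeded in triplicate with a range of compound concentrations in complete RPMI 1640 (10% inactivated FCS); DMSO stocks at 2 mg/mL diluted at use. MTT added for last 4 h of 48 h culture; formazan dissolved in HCl–2-propanol, OD 570/690 nm; IC50 from % inhibition versus control.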

B16 [5] = assay: Selectivity index was evaluated; format: functional, Mus musculus
Summary of the method: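 Ratio of mean IC50 for MTT viability in K562, B16 and resting lymphocytes (averaged over the three) to IC50 for Con A-stimulated splenocyte proliferation.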

SMILES | ED50 (Mus musculus [1]) | Toxicity (Mus musculus [2]) | IC50 (Mus musculus [3]) | IC50 (B16 [4]) | Selectivity index (B16 [5])
CCCCCCCCCCCC1=N/C(=C\c2[nH]c(-c3ccc[nH]3)cc2OCCC)C=C1 | 1 mg/kg | 2 mg/kg | 0.0056 µg/mL (≈ 0.0133 µM) | 0.322 µg/mL (≈ 0.764 µM) | 58
CCCCCCCCCCCCCC1=N/C(=C\c2[nH]c(-c3ccc[nH]3)cc2OCc2ccccc2)C=C1 | – | – | 0.262 µg/mL (≈ 0.526 µM) | 2.78 µg/mL (≈ 5.59 µM) | 11
CCCCCCCCCCCC1=N/C(=C\c2[nH]c(C(=O)NCC)cc2OC)C=C1 | – | – | > 1 µg/mL | > 1 µg/mL | –
CCCCCC1=N/C(=C\c2[nH]c(-c3ccc[nH]3)cc2OC)C=C1 | – | – | 0.02 µg/mL (≈ 0.0646 µM) | 0.079 µg/mL (≈ 0.255 µM) | 4
CCCCCCCCCCCC1=N/C(=C\c2[nH]c(-c3cc4cc(Cl)ccc4[nH]3)cc2OC)C=C1 | – | – | > 1 µg/mL | > 1 µg/mL | –
CCCCCCCCCCCC1=N/C(=C\c2[nH]c(-n3cncn3)cc2OC)C=C1 | – | – | > 1 µg/mL | > 1 µg/mL | –
COc1cc(-c2ccc[nH]2)[nH]c1/C=C1/C=CC(CCCCCC(=O)O)=N1 | – | – | > 1 µg/mL | > 1 µg/mL | –
CCCCCCCCCCCC1=N/C(=C\c2[nH]c(-c3ccc(C(C)=O)[nH]3)cc2OC)C=C1 | – | – | 0.1 µg/mL (≈ 0.23 µM) | > 1 µg/mL | –
CCCCCCCCCCCC1=N/C(=C\c2[nH]c(-c3ccc[nH]3)cc2OC(C)C)C=C1 | – | – | 0.0026 µg/mL (≈ 0.00617 µM) | 0.282 µg/mL (≈ 0.669 µM) | 108
CC1=N/C(=C\c2[nH]c(-c3ccc[nH]3)cc2OCc2ccccc2)C=C1 | – | – | 0.0079 µg/mL (≈ 0.024 µM) | 0.083 µg/mL (≈ 0.252 µM) | 10
COc1cc(-c2ccc[nH]2)[nH]c1/C=C1/C=CC(CCc2ccccc2)=N1 | – | – | 0.0075 µg/mL (≈ 0.0218 µM) | 0.299 µg/mL (≈ 0.871 µM) | 40
CCCCCCCCCCCC1=N/C(=C\c2[nH]c(-c3ccc[nH]3)cc2OC)C=C1 [UNDECYLPRODIGININE] | 0.6 mg/kg | 1 mg/kg | 0.002 µg/mL (≈ 0.00508 µM) | 0.106 µg/mL (≈ 0.269 µM) | –
COc1cc(-c2ccc[nH]2)[nH]c1/C=C1/C=C2CCCCC2=N1 | – | – | 0.0185 µg/mL (≈ 0.0631 µM) | 0.12 µg/mL (≈ 0.409 µM) | 6
CCCCCCCCCCCCCCCC1=N/C(=C\c2[nH]c(-c3ccc[nH]3)cc2OC)C=C1 | – | – | 0.0163 µg/mL (≈ 0.0362 µM) | 1.24 µg/mL (≈ 2.75 µM) | 76
CCCCCCCC1=N/C(=C\c2[nH]c(-c3ccc[nH]3)cc2OCc2ccccc2)C=C1 | – | – | 0.0036 µg/mL (≈ 0.0087 µM) | 0.178 µg/mL (≈ 0.43 µM) | 49
CCCCCCCCCCCC1=N/C(=C\c2[nH]c(-c3ccc[nH]3)cc2OCc2ccccc2)C=C1 | 1.1 mg/kg | 5 mg/kg | 0.0242 µg/mL (≈ 0.0515 µM) | 3.74 µg/mL (≈ 7.96 µM) | 155
COc1cc(-c2ccc[nH]2)[nH]c1/C=C1/C=CC(CCCCCCF)=N1 | – | – | 0.0074 µg/mL (≈ 0.0217 µM) | 0.172 µg/mL (≈ 0.504 µM) | 23
COc1cc(-c2ccc[nH]2)[nH]c1/C=C1/C=CC(CCCCCC(=O)N2CCOCC2)=N1 | – | – | > 1 µg/mL | > 1 µg/mL | –
C1=C/C(=C/c2[nH]c(-c3ccc[nH]3)cc2OCc2ccccc2)N=C1CC1CCCCC1 | – | – | 0.0021 µg/mL (≈ 0.0051 µM) | 0.151 µg/mL (≈ 0.367 µM) | 72
CCCCCCCCCCCC1=N/C(=C\c2ccc(-c3ccc[nH]3)[nH]2)C=C1 | – | – | 0.4 µg/mL (≈ 1.1 µM) | 1.22 µg/mL (≈ 3.34 µM) | 3

SMILES | ED50 (Mus musculus [1]) | Toxicity (Mus musculus [2]) | IC50 (Mus musculus [3]) | IC50 (B16 [4]) | Selectivity index (B16 [5])
CCCCCCCC1=N/C(=C\c2[nH]c(-c3ccc[nH]3)cc2OC)C=C1 | – | – | 0.0056 µg/mL (≈ 0.0166 µM) | – | 29
COC(=O)CCCCCC1=N/C(=C\c2[nH]c(-c3ccc[nH]3)cc2OC)C=C1 | – | – | > 1 µg/mL | > 1 µg/mL | –
CCCCCCCCCCCC1=N/C(=C\c2[nH]c(-c3ccc[nH]3)cc2OCC)C=C1 | 1.2 mg/kg | 2 mg/kg | 0.0018 µg/mL (≈ 0.00442 µM) | 0.193 µg/mL (≈ 0.474 µM) | 107
CCCCCCCCCCCC1=N/C(=C\c2[nH]c(-c3ccc[nH]3)cc2O)C=C1 | – | – | > 1 µg/mL | > 1 µg/mL | –
CC1=N/C(=C\c2[nH]c(-c3ccc(C)[nH]3)cc2OCc2ccccc2)C=C1 | – | – | 0.0041 µg/mL (≈ 0.0119 µM) | 0.077 µg/mL (≈ 0.224 µM) | –
COc1cc(-c2ccc[nH]2)[nH]c1/C=C1/C=CC(CCCCCCCCCCC(=O)O)=N1 | – | – | > 1 µg/mL | > 1 µg/mL | –
C1=C/C(=C/c2[nH]c(-c3ccc[nH]3)cc2OCc2ccccc2)N=C1Cc1ccccc1 | – | – | 0.0065 µg/mL (≈ 0.016 µM) | 0.279 µg/mL (≈ 0.688 µM) | 43
C1=C(OCc2ccccc2)/C(=C/c2ccc[nH]2)N=C1c1ccc[nH]1 | – | – | 0.0153 µg/mL (≈ 0.0485 µM) | 0.181 µg/mL (≈ 0.574 µM) | 12
CCCCCCCCCCC1=N/C(=C\c2[nH]c(-c3ccc[nH]3)cc2OC)C=C1 | – | – | 0.0018 µg/mL (≈ 0.00474 µM) | 0.156 µg/mL (≈ 0.411 µM) | 87
CCCCCC1=N/C(=C\c2[nH]c(-c3ccc[nH]3)cc2OCc2ccccc2)C=C1 | – | – | 0.0049 µg/mL (≈ 0.0127 µM) | 0.083 µg/mL (≈ 0.215 µM) | 17
CCCCCCCCCCC1=N/C(=C\c2[nH]c(-c3ccc[nH]3)cc2OCc2ccccc2)C=C1 | – | – | 0.013 µg/mL (≈ 0.0285 µM) | 0.97 µg/mL (≈ 2.13 µM) | 75
CCCCCCCCCCCC1=N/C(=C\c2[nH]c(-c3ccccc3)cc2OC)C=C1 | – | – | > 1 µg/mL | > 1 µg/mL | –
CCCCCCCCCCCC1=N/C(=C\c2[nH]c(-c3cc4ccccc4[nH]3)cc2OC)C=C1 | – | – | 0.25 µg/mL (≈ 0.564 µM) | > 1 µg/mL | –
COc1cc(-c2ccc[nH]2)[nH]c1/C=C1/C=CC(CCCCCCCC#N)=N1 | – | – | 0.0162 µg/mL (≈ 0.0447 µM) | 0.235 µg/mL (≈ 0.648 µM) | 14
CCCCCCCCCCCC1=N/C(=C\c2[nH]c(-c3ccc[nH]3)cc2OCCCC)C=C1 | 1.5 mg/kg | 3 mg/kg | – | 1.51 µg/mL (≈ 3.47 µM) | 133
COc1cc(-c2ccc[nH]2)[nH]c1/C=C1/C=CC(CCCCCCO)=N1 | – | – | 0.0564 µg/mL (≈ 0.166 µM) | 0.787 µg/mL (≈ 2.32 µM) | 14
CCCCCCCCCCCCCC1=N/C(=C\c2[nH]c(-c3ccc[nH]3)cc2OC)C=C1 | 0.8 mg/kg | 1.5 mg/kg | 0.0014 µg/mL (≈ 0.00332 µM) | 0.282 µg/mL (≈ 0.669 µM) | 201
CCCCCCCCCCCC1=N/C(=C\c2[nH]c(-c3cccs3)cc2OCc2ccccc2)C=C1 | – | – | > 1 µg/mL | > 1 µg/mL | –
CCCCCCCCCCCC1=N/C(=C\c2[nH]c(-c3cc4cc(OC)ccc4[nH]3)cc2OC)C=C1 | – | – | 0.128 µg/mL (≈ 0.27 µM) | > 1 µg/mL | –
